# Screening results deposited in PubChem BioAssay by several laboratories.
# Sampled rows, rich in hits. Any-hit rate of the full collection: about 2.3%.
# SF-1 act: SF-1 (human) activation; Q13285; CHO-K1 Gal4-SF-1 LBD luciferase reporter; % increase over DMSO SF-1-specific signal; activation, % at 10 µM; 1.9% of 65,000 active; AID 522;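 active = activation above the mean activation of all tested compounds plus 3 SD, cut at about 50% in these data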
#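 Assay system: CHO-K1 cells co-transfected with Gal4 DBD–human SF-1 LBD, 5xGal4 luciferase reporter; doses: 10 µM only; incubation: 20 h compound exposure at 37 °C after 1 h cell settling; signal: luciferase light emission; evaluation: percent activation versus DMSO; repeats: one test per compound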
# MT1-MMP txn act: MT1-MMP promoter transcription activation; HT1080 MT1-MMP promoter luciferase reporter, luminescence, overnight; hits give high values; activation factor at 10 µM; 0.16% of 86,000 active; AID 750;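 active = activation factor of at least 2 for MT1-MMP transcription at 10 µM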
# RORa activator: activates the human nuclear receptor RORA. P35398. activation, % at 10 µM. 1.5% of 65,000 active. CHO-K1 Gal4-RORA LBD luciferase reporter, luminescence; percent increase over mock-subtracted basal signal;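 active = activation above the mean of all tested compounds plus 3 SD, cut at about 49% in these data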;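 note: 0% = DMSO-treated RORA cells and 100% = added signal equal to DMSO minus mock-transfected cells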
# WNV NS2B-NS3 inh: inhibitors of West Nile virus NS2B-NS3 protease; 0.18% of 65,000 active; z-score (concentration not given with the values); P06935; WNV NS2B-NS3 protease, fluorogenic substrate Ex360/Em465; hits give low values; AID 577; in the data active = z-score below about -3
# Target sequence (P06935 1371-1501 limits assumed): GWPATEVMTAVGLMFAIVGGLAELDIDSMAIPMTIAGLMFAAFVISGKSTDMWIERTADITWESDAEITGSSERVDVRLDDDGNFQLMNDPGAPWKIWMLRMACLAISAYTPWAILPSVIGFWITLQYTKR
# Target sequence (P06935 1502-1679 limits assumed): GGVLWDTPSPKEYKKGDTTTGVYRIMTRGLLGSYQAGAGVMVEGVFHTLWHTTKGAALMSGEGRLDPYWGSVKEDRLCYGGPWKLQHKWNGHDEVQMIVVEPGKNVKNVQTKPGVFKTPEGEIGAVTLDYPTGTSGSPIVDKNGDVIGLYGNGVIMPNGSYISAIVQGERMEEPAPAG
# MMP-13 inhibitor: inhibitors of human MMP13; inhibition, % at 4 µM; 0.07% of 65,000 active; P45452; MMP-13 fTHP FRET cleavage, Mca fluorescence;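 active = inhibition above the mean of compound-free control plate wells plus 3 SD, cut at about 14% in these data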;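 note: 0% = DMSO wells and 100% = wells with reference MMP-13 inhibitor after basal subtraction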
# * = called active by the depositor; x = no result shown.
SMILES,SF-1 act,MT1-MMP txn act,RORa activator,WNV NS2B-NS3 inh,MMP-13 inhibitor
Cc1oc2c(CN(C)C)c(O)ccc2c(=O)c1-c1ccc2ccccc2n1,-3.1,1.1,-2.4,-3.06*,0.5
COC(=O)c1ccccc1NC(=O)CN(c1ccc(OC)cc1)S(C)(=O)=O,x,1.3,x,x,x
COC(=O)c1ccc(OCC(O)CN(CC(C)C)CC(C)C)cc1 (stereo unspecified),-14.3,1.1,-2.3,-0.13,5.2
CCn1c(SCc2nc3ccccc3s2)nnc1-c1ccccc1,x,1.5,x,x,x
CC(=O)c1c(C)[nH]c(C(=O)NCCc2cccc(C)c2)c1C,71.0*,1.4,17.1,0.43,1.6
Nc1nc2c(s1)CCc1c-2cnn1-c1ccccc1,91.1*,1.3,16.8,-0.16,-14.7
COC(=O)c1cccc(NC(=O)c2cccnc2)c1,x,0.9,x,x,x
Nc1cc(N)nc(SCc2ccccc2)n1,54.4*,1.2,20.7,0.76,-0.3
COc1ccc(C(=O)Nc2cccc(OC)c2)cc1,81.2*,1,46.3,-0.91,-1.0
O=C(CN(C(=O)c1cc2c(s1)CCC2)C1CCCC1)NCc1cccs1,-4.5,1.1,3.5,2.07,2.1
Cc1ccccc1C(=O)Nc1ccc(Br)c(C)n1,36.2,1.4,55.9*,-0.31,-2.4
CCn1c(NCc2c[nH]c3ccccc23)nc2ccccc21,-7.5,1.5,11.1,-1.27,2.5
O=C(c1ccc(-c2ccccc2)cc1)N1CCC(C(=O)N2CCCC2)CC1,-2.6,1.2,-6.6,-0.09,0.6
C/C(CC1(O)C(=O)N(Cc2ccccc2)c2ccccc21)=N\O (stereo unspecified),1.2,1.2,-20.2,-6.41*,-0.2
CCCOc1ccc(S(=O)(=O)n2cc(Br)c(=O)[nH]c2=O)cc1,21.5,1,50.0*,0.76,5.3
Cc1sc(NC(=O)c2ccc(Br)s2)c(C(N)=O)c1C,x,1.2,x,x,x
CC(C)NC(=O)CSc1nnc(C2CC2)n1-c1ccccc1,x,1.2,x,x,x
COc1cc(C(=O)Nc2ccc(S(=O)(=O)NC(C)(C)C)cc2)cc(OC)c1OC,x,1.2,x,x,x
c1ccc(CSc2nnc(-c3c[nH]c4ccccc34)o2)cc1,46.0,1.2,79.6*,1.14,4.0
Cn1c(=O)n(CCN2CCOCC2)c(=O)c2c1nc1n2CCN1c1ccccc1,-4.8,1.1,11.9,0.88,-1.6
COc1ccc(-n2ncc3c(Nc4cccc(C)c4)ncnc32)cc1,80.0*,1.2,29.9,-1.09,-13.8
CCn1nnc(NC(=O)c2cccnc2)n1,5.5,1.2,4.3,1.42,-1.5
COc1ccc(-c2nnc(SCc3ccccc3F)o2)cc1,x,1.6,x,x,x
N#Cc1cc2ccccc2nc1SCc1ccccn1,66.7*,1.7,71.3*,-0.42,0.2
O=C(CSc1n[nH]c(=O)n1C1CC1)Nc1cc(Cl)ccc1Oc1ccccc1,3.4,1.3,1.8,-0.78,-0.7
SMILES,SF-1 act,MT1-MMP txn act,RORa activator,WNV NS2B-NS3 inh,MMP-13 inhibitor
Cc1cc(C(=O)Nc2sc3c(c2C#N)CCC(C)C3)no1 (stereo unspecified),96.8*,0.8,53.0*,0.1,6.3
Cc1ccccc1S(=O)(=O)Cc1ccc(C(=O)NCCCOC(C)C)o1,-0.4,1.3,-17.3,-5.59*,-4.5
Clc1cccc2sc(N3CCCCC3)nc12,47.5,1,12.7,-1.36,5.0
O=C(COC(=O)C1=COCCO1)NCCCc1ccccc1,-3.5,1.2,-12.2,0.39,-1.6
COc1ccc(-c2coc3cc(O)cc(O)c3c2=O)cc1,97.2*,1.1,30.5,0.11,0.7
CCCNC(=O)c1ccc(-c2nc3ccccc3s2)s1,x,0.6,x,x,x
O=C(Nc1ccc(N2CCOCC2)cc1)C1CC1,-2.9,1.1,5.3,-0.2,3.6
CCn1c(=O)cc(SCC(=O)NCc2ccccn2)c2ccccc21,-2.0,1.1,-11.3,-0.84,-2.9
O=C(O)CCC(=O)OCC1CCCO1 (stereo unspecified),1.8,1.6,-25.4,0.36,-0.4
COc1cccc(C(=O)Nc2cccc(-c3nnc(-c4ccccc4)o3)c2)c1,92.1*,1,13.2,0.9,-15.4
c1ccc2cc(OCc3nc4ccccc4[nH]3)ccc2c1,x,1.9,x,x,x
O=C(O)CC(c1cccc2ccccc12)n1cccc1 (stereo unspecified),x,1.6,x,x,x
COc1ccccc1N1CCN(c2ccc(-c3ccccc3)nn2)CC1,-11.9,1,-32.0,-0.18,2.5
O=C(NCC1COc2ccccc2O1)c1ccc(Cl)cc1 (stereo unspecified),59.5*,1.3,32.3,1.99,2.0
Cn1ncc2c1ncn1nc(CCc3ccccc3)nc21,49.7*,1.5,43.8,1.66,0.2
CC(=O)NC1=NN(C(C)=O)C(C)(CS(=O)(=O)c2ccc3ccccc3c2)S1 (stereo unspecified),x,1.3,x,x,x
COc1ccc(/C(O)=C2/C(=O)C(=O)N(CCCN(C)C)C2c2ccco2)cc1Cl (stereo unspecified),3.0,1,-7.7,0.18,1.1
Cc1cc(C(=O)Nc2sc3c(c2C#N)CCCC3)no1,71.0*,1.2,40.7,-0.41,4.9
COc1ccc(CCn2c(-c3ccco3)nc3nc4ccccc4nc32)cc1,29.3,1.2,11.5,0.35,-10.7
Nc1c(C(=O)Nc2ccc(Cl)cc2)oc2ccccc12,105.7*,1.7,74.3*,0.004,-46.7
Fc1ccc(-c2nnc(-c3ccc(Cl)cc3)o2)cc1,38.2,1.1,56.1*,1.11,-8.1
c1cnc2c(SCc3ccc(-c4nnco4)cc3)cccc2c1,62.5*,1.5,31.0,0.17,-28.5
CC(=O)c1cnc2cc(-c3ccc(C)cc3)nn2c1C,x,1.8,x,x,x
CCCCc1ccc(NC(=O)C2CCCO2)cc1 (stereo unspecified),32.9,1.5,75.8*,-0.56,0.8
Cc1ccccc1-c1nnc(SCc2ccccc2F)o1,90.5*,1.4,75.2*,-0.3,-0.3
SMILES,SF-1 act,MT1-MMP txn act,RORa activator,WNV NS2B-NS3 inh,MMP-13 inhibitor
O=c1[nH]c(=O)n(CCOc2ccc(Cl)cc2)cc1Br,-12.4,1.1,-3.0,-0.92,0.3
O=C(OCC(=O)c1c[nH]c2ccccc12)C1=COCCO1,109.2*,2.1*,54.8*,0.46,-3.8
CC(=O)Nc1cccc(-c2nnc(-c3ccccc3)o2)c1,50.6*,1.5,28.2,0.71,-2.1
CCc1ccccc1Nc1ccc(C(=O)O)cc1N,59.6*,1.6,14.9,-0.81,-30.9
O=C1c2ccccc2S(=O)(=O)N1CC1CC(c2ccccc2)=NO1 (stereo unspecified),30.4,1.8,49.2*,-1.16,1.7
CCCCNC(=O)c1cc2c(-c3ccc(Cl)cc3)nn(C)c2s1,11.2,1.3,-14.2,-0.55,-29.7
COc1ccc(-c2nc3n(n2)C(c2ccccc2Cl)C(C(N)=O)=C(C)N3)cc1 (stereo unspecified),15.1,x,-6.2,0.66,-1.7
Cc1nnc2sc(-c3cc4ccccc4o3)nn12,34.2,1.3,56.8*,-0.59,-3.3
O=C(COc1ccccc1)n1nc(-c2ccc(Cl)cc2)nc1NCc1ccco1,31.4,1.2,59.7*,0.24,-4.1
Cn1nnc2cc(C(=O)NC3CCCCC3)ccc21,7.1,1.1,-12.0,-5.19*,10.3
COCCCN(C(C)=O)c1nc(-c2ccc(OC)cc2)cs1,98.1*,1.5,84.5*,0.13,-1.9
